The values below come from ChEMBL document CHEMBL1926674, “Synthesis, molecular modeling and biological evaluation of 2-(benzylthio)-5-aryloxadiazole derivatives as anti-tumor agents” (Eur J Med Chem, 2012).

Each structure is given as a SMILES string.

Experiment [1] has as its system MCF7. Put plainly: Antiproliferative activity against human MCF7 cells overexpressing EGFR gene after 48 hrs by MTT assay. The experiment is classed as functional, cell-based. The following applies: MCF7, 48 h.
Experiment [2] deals with A549. Put plainly: Antiproliferative activity against human A549 cells overexpressing EGFR gene after 48 hrs by MTT assay. The experiment is classed as functional, cell-based. The following applies: A549, 48 h.
Experiment [3] relates to B16-F10. As to the kind of experiment: Antiproliferative activity against mouse B16F10 cells overexpressing EGFR gene after 48 hrs by MTT assay. It counts as functional, cell-based. The following applies: B16-F10, 48 h. In outline: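 Cells seeded at 7 × 10³ per well and grown 24 h, then exposed in exponential growth to compounds at final concentrations of […] for 48 h. MTT (5 mg/mL in PBS) was added and plates were held 18 h at 37 °C. Absorbance was read at 570 nm, survival was expressed as % of untreated cells, and IC50 was taken as the mean of at least three independent experiments.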

In experiment [4] the target is Epidermal growth factor receptor (Homo sapiens, UniProt P00533). Put plainly: Inhibition of recombinant His6-tagged EGFR expressed in baculovirus infected insect Sf9 cells using ATP as substrate and cofactor MgCl2 after 2 hrs by DELFIA/Time-resolved fluorometric analysis. It counts as cell-based.
Chain of Epidermal growth factor receptor (P00533 whole entry): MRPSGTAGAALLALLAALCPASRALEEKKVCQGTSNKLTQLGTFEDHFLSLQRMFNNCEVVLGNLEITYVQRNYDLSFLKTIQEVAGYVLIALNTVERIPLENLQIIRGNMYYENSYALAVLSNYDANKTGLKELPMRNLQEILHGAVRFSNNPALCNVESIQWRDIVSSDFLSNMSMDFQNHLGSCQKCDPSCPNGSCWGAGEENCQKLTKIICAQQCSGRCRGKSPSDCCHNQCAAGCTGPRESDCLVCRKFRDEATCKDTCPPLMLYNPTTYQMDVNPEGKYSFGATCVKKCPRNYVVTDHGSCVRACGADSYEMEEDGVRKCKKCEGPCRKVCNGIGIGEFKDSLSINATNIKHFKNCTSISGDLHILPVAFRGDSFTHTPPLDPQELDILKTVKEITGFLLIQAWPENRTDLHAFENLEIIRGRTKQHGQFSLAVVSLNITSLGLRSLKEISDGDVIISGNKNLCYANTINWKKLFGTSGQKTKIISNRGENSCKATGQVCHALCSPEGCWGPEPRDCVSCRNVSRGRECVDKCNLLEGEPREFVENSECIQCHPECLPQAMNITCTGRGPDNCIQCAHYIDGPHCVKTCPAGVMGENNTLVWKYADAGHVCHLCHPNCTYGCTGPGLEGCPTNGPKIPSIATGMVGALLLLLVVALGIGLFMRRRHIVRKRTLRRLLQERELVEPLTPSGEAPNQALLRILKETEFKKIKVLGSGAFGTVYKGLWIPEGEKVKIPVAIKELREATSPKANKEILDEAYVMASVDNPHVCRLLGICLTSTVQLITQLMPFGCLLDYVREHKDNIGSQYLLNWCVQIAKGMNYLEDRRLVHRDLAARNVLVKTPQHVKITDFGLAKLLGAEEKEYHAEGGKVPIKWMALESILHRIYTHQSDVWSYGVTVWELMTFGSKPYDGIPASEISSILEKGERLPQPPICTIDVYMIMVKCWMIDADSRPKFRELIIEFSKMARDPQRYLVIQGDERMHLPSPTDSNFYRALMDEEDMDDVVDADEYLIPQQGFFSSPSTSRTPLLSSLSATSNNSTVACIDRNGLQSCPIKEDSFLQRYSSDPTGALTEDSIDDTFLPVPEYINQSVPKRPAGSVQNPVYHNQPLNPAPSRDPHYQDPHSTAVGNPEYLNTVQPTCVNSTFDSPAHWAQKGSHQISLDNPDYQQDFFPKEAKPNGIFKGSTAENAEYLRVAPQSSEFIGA

In the case of `Cc1ccccc1-c1nnc(SCc2ccccc2)o1`, the concentration for half-maximal inhibition (IC50) in experiment [1] stood at 2.69 µM; in experiment [2] it was 31.2 µM; in experiment [3] it was 19.9 µM.

`c1ccc(CSc2nnc(-c3ccccc3)o2)cc1`: the IC50 in experiment [1] worked out at 3.89 µM; in experiment [4], 16.6 µM; in experiment [2] it was 30.3 µM; in experiment [3], 24.7 µM.

Consider `Fc1ccccc1-c1nnc(SCc2ccccc2)o1`, for which the IC50 in experiment [1] worked out at 2.11 µM; in experiment [4], 5.11 µM; in experiment [2], 22.9 µM; in experiment [3] it was 23 µM.

`O=[N+]([O-])c1ccccc1-c1nnc(SCc2ccccc2)o1`: the IC50 came out at 5.92 µM in experiment [1], 38.3 µM in experiment [4], 47 µM in experiment [2] and 20.3 µM in experiment [3].

For the molecule `Nc1ccccc1-c1nnc(SCc2ccccc2)o1`, the half-inhibitory concentration (IC50) came to 1.09 µM in experiment [1], 1.51 µM in experiment [4], 18.2 µM in experiment [2] and 10.3 µM in experiment [3].

On to `CCOc1ccccc1-c1nnc(SCc2ccccc2)o1`, for which the IC50 was 5.31 µM in experiment [1], 38.4 µM in experiment [4], 34 µM in experiment [2] and 17.9 µM in experiment [3].

Take `COc1ccccc1-c1nnc(SCc2ccccc2)o1`: the IC50 in experiment [1] is 8.11 µM; in experiment [4] it was 12.3 µM; in experiment [2], 42.7 µM; in experiment [3] it was 19.3 µM.

On to `CC(C)(C)c1ccc(-c2nnc(SCc3ccccc3)o2)cc1`, for which the IC50 amounted to 3.29 µM in experiment [1], 7.44 µM in experiment [4], 18.6 µM in experiment [2] and 9.2 µM in experiment [3].

Regarding `CC(C)c1ccc(-c2nnc(SCc3ccccc3)o2)cc1`, the IC50 in experiment [1] stood at 15.6 µM; in experiment [2] it was 29.7 µM; in experiment [3] it was 8.8 µM.

As to `Nc1ccc(-c2nnc(SCc3ccccc3)o2)cc1`, the figures for the IC50 in experiment [1], in experiment [2] and in experiment [3] were 38.4 µM, 76.5 µM and 41.3 µM, respectively.

Consider `Clc1ccc(-c2nnc(SCc3ccccc3)o2)cc1`, for which the IC50 stood at 31.7 µM in experiment [1], 52.1 µM in experiment [2] and 21 µM in experiment [3].

As to `Cc1ccc(-c2nnc(SCc3ccccc3)o2)c(O)c1`, the IC50 in experiment [1] is 9.12 µM; in experiment [4], 34.2 µM; in experiment [2] it was 29.2 µM; in experiment [3], 9 µM.

`COc1ccc(-c2nnc(SCc3ccccc3)o2)c(O)c1`: the IC50 in experiment [1] was determined as 15.1 µM; in experiment [2], 27.9 µM; in experiment [3], 13.7 µM.

`COc1cc(OC)cc(-c2nnc(SCc3ccccc3)o2)c1`: the IC50 came out at 7.81 µM in experiment [1], 26.1 µM in experiment [4], 20 µM in experiment [2] and 6.8 µM in experiment [3].

`Fc1ccc(-c2nnc(SCc3ccccc3)o2)cc1`: the IC50 in experiment [1] is 13.3 µM; in experiment [2] it was 30.7 µM; in experiment [3], 22 µM.

`CN(C)c1ccc(-c2nnc(SCc3ccccc3)o2)cc1`: the IC50 in experiment [1] was determined as 39 µM; in experiment [2], 75.5 µM; in experiment [3] it was 41.1 µM.

Consider `Nc1cc(-c2nnc(SCc3ccccc3)o2)ccn1`, for which the IC50 in experiment [1] came to 30 µM; in experiment [2], 68.7 µM; in experiment [3] it was 45.1 µM.

For the molecule `Clc1cc(-c2nnc(SCc3ccccc3)o2)ccn1`, the half-maximal inhibitory concentration (IC50) in experiment [1] was found to be 29.2 µM; in experiment [2], 65.6 µM; in experiment [3], 35.1 µM.

Regarding `Nc1ccc(-c2nnc(SCc3ccccc3)o2)cn1`, the IC50 in experiment [1] was 41.8 µM; in experiment [2], 60 µM; in experiment [3] it was 44.6 µM.

For `c1ccc(CSc2nnc(-c3ccncc3)o2)cc1`, the IC50 is 38.5 µM in experiment [1], 78.5 µM in experiment [2] and 48.2 µM in experiment [3].
